Assay results of several laboratories.
Lines come from different studies, so protocols differ.
OPRL1: Nociceptin receptor (OPRL1, Homo sapiens, UniProt P41146)
nupG: nupG (Escherichia coli, UniProt P0AFF4)
PIK3C3: Phosphatidylinositol 3-kinase catalytic subunit type 3 (PIK3C3, Homo sapiens, UniProt Q8NEB9)

Compound | target | assay | setting | quantity | result
Nc1ccnc2ccccc12 | Alpha-2C adrenergic receptor (ADRA2C, Homo sapiens, UniProt P18825) | ligand displacement, radioligand | cell membranes | Ki | 81.3 µM
CCOC(=O)[C@@]12C[C@@H]1[C@@H](n1ccc3c(NC)nc(C#Cc4ccccc4)nc31)[C@H](O)[C@@H]2O | OPRL1 | ligand displacement, radioligand | – | Ki | > 10 µM
Nc1nc2c(ncn2[C@@H]2O[C@H](CO)[C@@H](O)[C@H]2O)c(=O)[nH]1 | nupG | binding, ITC | – | Kd | 46.7 µM
CCCC[C@H](NC(=O)[C@H](C)c1c(C)[nH]c2ccc(O)cc12)c1ncc(-c2cc3ccccc3nc2OC)[nH]1 | Prostaglandin E2 receptor EP3 subtype (PTGER3, Homo sapiens, UniProt P43115) | cell-free assay | – | Ki | 5.32 µM
CCOCc1nc(O)c(-c2nnc(Cc3ccc(Cl)cn3)o2)c(O)c1-c1c(OC)cccc1OC | Apelin receptor (APLNR, Homo sapiens, UniProt P35414) | cell-free assay, radioligand | – | Kd | 0.00015 µM
Oc1ccccc1F | Iodotyrosine deiodinase (Haliscomenobacter hydrossis, UniProt F4KU78) | binding, fluorescence | – | Kd | 20000 µM
COc1ccccc1/C=C/C(=O)NC(=S)Nc1ccc(S(=O)(=O)N(C)c2ccccc2)cc1 | G-protein coupled receptor 55 (GPR55, Homo sapiens, UniProt Q9Y2T6) | β-arrestin recruitment, agonist | – | EC50 | 0.3 µM
Nc1ncnc2c1ncn2[C@@H]1O[C@H](CO)[C@@H](O)[C@H]1O | nupG | binding, ITC | – | Kd | 99.7 µM
Cc1nc(NC(=O)N2CCC[C@H]2C(N)=O)sc1-c1ccnc(C(C)(C)C(F)(F)F)c1 | PIK3C3 | binding, competition with immobilised ligand | – | Kd | 24.5 µM
Cc1occc(=S)c1O | Carbonic anhydrase 14 (CA14, Homo sapiens, UniProt Q9ULX7) | enzyme activity, inhibitor, stopped-flow | – | Ki | 6.7 µM
OC[C@H]1OC(O)[C@H](O)[C@@H](O)[C@@H]1O (some centres unmarked) | Hexokinase-1 (Homo sapiens, UniProt P19367) | binding, MST | – | Kd | 158 µM
CN1CCN(c2ccc(Nc3ncc4cc(C#N)c(=O)n(C5CCCC5)c4n3)cc2)CC1 | Calcium/calmodulin-dependent protein kinase type II subunit beta (CAMK2B, Homo sapiens, UniProt Q13554) | enzyme activity, inhibitor | – | IC50 | > 10 µM
C[C@]12CC[C@H](O)CC1=CC[C@@H]1[C@@H]2CC[C@]2(C)C(c3cccnc3)=CC[C@@H]12 | Estrogen receptor (ESR1, Homo sapiens, UniProt P03372) | ligand displacement in cells, radioligand | – | Ki | 0.39 µM
Nc1nc2c(ncn2[C@@H]2O[C@H](COP(=O)(O)OP(=O)(O)O)[C@@H](OP(=O)(O)OP(=O)(O)O)[C@H]2O)c(=O)[nH]1 | pgk (Escherichia coli, UniProt P0A799) | binding, ITC | – | Kd | 493 µM
CCC(=O)N1CCC(C(=O)N(C)CC(=O)N2CCN(c3nc(-c4cnc(N)nc4C(F)F)nc(N4CCOCC4)n3)CC2)CC1 | PIK3C3 | binding, competition with immobilised ligand | – | Kd | 0.405 µM
C[C@H]1Oc2cc(cnc2N)-c2c(nn(C)c2C#N)CN(C)C(=O)c2ccc(F)cc21 | Serine/threonine-protein kinase PLK4 (PLK4, Homo sapiens, UniProt O00444) | cell-free assay | lysate | Ki | 0.107 µM
CC1Cc2ccccc2N1C(=O)NCCCCN(C)[C@@H]1Cc2cccc3[nH]c(=O)n(c23)C1 (mixture of isomers) | 5-hydroxytryptamine receptor 1A (HTR1A, Homo sapiens, UniProt P08908) | ligand displacement, radioligand | – | Ki | 0.0237 µM
O=c1ccn([C@@H]2O[C@H](COP(=O)(O)OP(=O)(O)O[C@H]3OC[C@@H](O)[C@H](O)[C@H]3O)[C@@H](O)[C@H]2O)c(=O)[nH]1 | UDP-glucose 6-dehydrogenase (UGDH, Homo sapiens, UniProt O60701) | enzyme activity, inhibitor | – | Ki | 0.18 µM
C=C(C)[C@@H]1CC=C(C)C(=O)C1 | OR1A1 (Homo sapiens, UniProt Q9P1Q5) | cAMP, agonist, luciferase | – | EC50 | 7.29 µM
CCOC(=O)[C@@]12C[C@@H]1[C@@H](n1cnc3c(NC)nc(C#Cc4ccc(Cl)s4)nc31)[C@H](O)[C@@H]2O | OPRL1 | ligand displacement, radioligand | – | Ki | > 10 µM
